Experiments:
Assay type in all cases: functional, cell-based
[1] = tested on: SK-MEL-2; test: Concentration required to kill 50 % of human melanoma SK-MEL2 cells
How it was run: (§1)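 MTT assay. Cells at 2500–30,000/well were preincubated 24 h at 37 C, 5% CO2. Fourfold dilutions of compound in 10% DMSO were added, in duplicate, and exposure ran 72 h at 37 C. MTT was then added for 1–4 h, formazan was dissolved in 10% SDS (pH 5.5) overnight, and OD was read at 540 nm. Survival was calculated versus control wells, with IC50 from dose–response curves.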

[2] = tested on: K562; test: Concentration required to kill 50 % of human chronic myelogenous leukemia cell line K562; how it was run: as §1
[3] = tested on: HT-29; test: Concentration required to kill 50 % of human colon cancer cell line HT-29; how it was run: as §1
[4] = tested on: PC-3; test: Concentration required to kill 50 % of human prostate cancer PC3 cells; how it was run: as §1
[5] = tested on: CCRF-CEM; test: Concentration required to kill 50 % of human T-lymphoblastic leukemia cell line (CEM); how it was run: as §1
[6] = tested on: K562; test: Concentration required to kill 50 % of human paclitaxel-resistant subline of K562 cells (K-562-Tax); how it was run: as §1
[7] = Homo sapiens, K562, read-out: IC50
[8] = Homo sapiens, HT-29, read-out: IC50
[9] = Homo sapiens, PC-3, read-out: IC50
[10] = Homo sapiens, CCRF-CEM, read-out: IC50
[11] = Homo sapiens, SK-MEL-2, read-out: IC50

SMILES: CC(C)C1=C2C3CCC4[C@@]5(C)CC[C@H](O)C(C)(C)C5CC[C@@]4(C)[C@]3(C)CC[C@@]2(C(=O)OCc2ccccc2)CC1=O (some centres not stated)
- IC50 ([1]; sk-mel-2): 156 uM l-1
- IC50 [2, 7]: 27 µM
- IC50 [3, 8]: 21 µM
- IC50 [4, 9]: 37 µM
- IC50 [5, 10]: 26 µM
- IC50 [6, 7]: 28 µM

SMILES: COC(=O)[C@@]12CC[C@]3(C)C(CCC4[C@@]5(C)CC[C@H](OC(C)=O)C(C)(C)C5CC[C@]43C)C1=C(C(C)C)C(=O)C2=O (some centres not stated)
- IC50 [1, 11]: 87 µM
- IC50 [2, 7]: 29 µM
- IC50 [3, 8]: 33 µM
- IC50 [4, 9]: 34 µM
- IC50 [5, 10]: 16 µM
- IC50 [6, 7]: 36 µM

SMILES: CC(=O)O[C@H]1CC[C@@]2(C)C(CC[C@]3(C)C2CCC2C4=C(C(C)C)C(=O)C[C@]4(CO)CC[C@]23C)C1(C)C (some centres not stated)
- IC50 [1, 11]: 84 µM
- IC50 [2, 7]: 37 µM
- IC50 [3, 8]: 33 µM
- IC50 [4, 9]: 39 µM
- IC50 [5, 10]: 28 µM
- IC50 [6, 7]: 35 µM

SMILES: CCOC(=O)[C@@]12CC[C@]3(C)C(CCC4[C@@]5(C)CC[C@H](OC(C)=O)C(C)(C)C5CC[C@]43C)C1=C(C(C)C)C(=O)C2 (some centres not stated)
- IC50 ([1]; sk-mel-2): 216 uM l-1
- IC50 [2, 7]: 59 µM
- IC50 ([3]; ht-29): 224 uM l-1
- IC50 ([4]; pc-3): 244 uM l-1
- IC50 ([5]; ccrf-cem): 102 uM l-1
- IC50 ([6]; k562): 206 uM l-1

SMILES: CC(C)C1=C2C3CCC4[C@@]5(C)CC[C@H](O)C(C)(C)C5CC[C@@]4(C)[C@]3(C)CC[C@@]2(C(=O)O)CC1=O (some centres not stated)
- IC50 ([1]; sk-mel-2): 160 uM l-1
- IC50 [2, 7]: 30 µM
- IC50 [3, 8]: 33 µM
- IC50 [4, 9]: 40 µM
- IC50 [5, 10]: 29 µM
- IC50 [6, 7]: 34 µM

SMILES: COC(=O)[C@@]12CC[C@]3(C)C(CCC4[C@@]5(C)CC[C@H](O)C(C)(C)C5CC[C@]43C)C1=C(C(C)C)C(=O)C2 (some centres not stated)
- IC50 [1, 11]: 80 µM
- IC50 [2, 7]: 38 µM
- IC50 [3, 8]: 38 µM
- IC50 [4, 9]: 38 µM
- IC50 [5, 10]: 26 µM
- IC50 [6, 7]: 36 µM

SMILES: CC(=O)OC[C@@]1(C(=O)O)CC[C@]2(C)C(CCC3[C@@]4(C)CC[C@H](OC(=O)CCl)C(C)(C)C4CC[C@]32C)C1=O (some centres not stated)
- IC50 [1, 11]: 1.3 µM
- IC50 [2, 7]: 0.2 µM
- IC50 [3, 8]: 3.6 µM
- IC50 [4, 9]: 2.3 µM
- IC50 [5, 10]: 1 µM
- IC50 [6, 7]: 0.4 µM

SMILES: C=C1CC[C@]2(C)C(CCC3[C@@]4(C)CC[C@H](OC(C)=O)C(C)(C)C4CC[C@]32C)C1=O (some centres not stated)
- IC50 [1, 11]: 2.1 µM
- IC50 [2, 7]: 0.4 µM
- IC50 ([3]; ht-29): 129 uM l-1
- IC50 ([4]; pc-3): 143 uM l-1
- IC50 ([5]; ccrf-cem): > 250 uM l-1
- IC50 [6, 7]: 1.1 µM

SMILES: CC(=O)OC[C@@]12CC[C@]3(C)C(CCC4[C@@]5(C)CC[C@H](OC(=O)CCl)C(C)(C)C5CC[C@]43C)C1=C(C(C)C)C(=O)OC2=O (some centres not stated)
- IC50 ([1]; sk-mel-2): 121 uM l-1
- IC50 ([2]; k562): 181 uM l-1
- IC50 ([3]; ht-29): 216 uM l-1
- IC50 ([4]; pc-3): 250 uM l-1
- IC50 ([5]; ccrf-cem): 162 uM l-1
- IC50 ([6]; k562): 220 uM l-1

SMILES: CC(C)C1=C2C3CCC4[C@@]5(C)CC[C@H](O)C(C)(C)C5CC[C@@]4(C)[C@]3(C)CC[C@@]2(CO)CC1=O (some centres not stated)
- IC50 ([1]; sk-mel-2): > 250 uM l-1
- IC50 ([2]; k562): > 250 uM l-1
- IC50 ([3]; ht-29): > 250 uM l-1
- IC50 ([4]; pc-3): > 250 uM l-1
- IC50 ([5]; ccrf-cem): > 250 uM l-1
- IC50 ([6]; k562): > 250 uM l-1

SMILES: CC(=O)OC[C@@]12CC[C@]3(C)C(CCC4[C@@]5(C)CC[C@H](OC(=O)CCl)C(C)(C)C5CC[C@]43C)C1=C(C(C)C)C(=O)C2 (some centres not stated)
- IC50 ([1]; sk-mel-2): 229 uM l-1
- IC50 ([2]; k562): 110 uM l-1
- IC50 ([3]; ht-29): 110 uM l-1
- IC50 ([4]; pc-3): 242 uM l-1
- IC50 [5, 10]: 44 µM
- IC50 [6, 7]: 97 µM

SMILES: CC(=O)O[C@H]1CC[C@@]2(C)C(CC[C@]3(C)C2CCC2C4=C(C(C)C)C(=O)C[C@]4(C(=O)OCc4ccccc4)CC[C@]23C)C1(C)C (some centres not stated)
- IC50 ([1]; sk-mel-2): 250 uM l-1
- IC50 ([2]; k562): 245 uM l-1
- IC50 ([3]; ht-29): 250 uM l-1
- IC50 ([4]; pc-3): 250 uM l-1
- IC50 ([5]; ccrf-cem): 250 uM l-1
- IC50 ([6]; k562): 250 uM l-1

SMILES: CCOC(=O)[C@@]12CC[C@]3(C)C(CCC4[C@@]5(C)CC[C@H](OC(C)=O)C(C)(C)C5CC[C@]43C)C1=C(C(C)C)C(=O)C2=O (some centres not stated)
- IC50 ([1]; sk-mel-2): 148 uM l-1
- IC50 [2, 7]: 59 µM
- IC50 [3, 8]: 93 µM
- IC50 [4, 9]: 87 µM
- IC50 [5, 10]: 38 µM
- IC50 ([6]; k562): 130 uM l-1

SMILES: CC(=O)OC[C@@]12CC[C@]3(C)C(CCC4[C@@]5(C)CC[C@H](OC(C)=O)C(C)(C)C5CC[C@]43C)C1=C(C(C)C)C(=O)C2 (some centres not stated)
- IC50 ([1]; sk-mel-2): > 250 uM l-1
- IC50 ([2]; k562): > 250 uM l-1
- IC50 ([3]; ht-29): > 250 uM l-1
- IC50 ([4]; pc-3): > 250 uM l-1
- IC50 ([5]; ccrf-cem): > 250 uM l-1
- IC50 ([6]; k562): > 250 uM l-1

SMILES: CC(=O)OC[C@@]12CC[C@]3(C)C(CCC4[C@@]5(C)CC[C@H](OC(=O)CCl)C(C)(C)C5CC[C@]43C)C1=C(C(C)C)C(=O)C2=O (some centres not stated)
- IC50 ([1]; sk-mel-2): 170 uM l-1
- IC50 ([2]; k562): 231 uM l-1
- IC50 ([3]; ht-29): > 250 uM l-1
- IC50 ([4]; pc-3): 208 uM l-1
- IC50 ([5]; ccrf-cem): 242 uM l-1
- IC50 ([6]; k562): > 250 uM l-1

SMILES: CCOC(=O)[C@@]12CC[C@]3(C)C(CCC4[C@@]5(C)CC[C@H](O)C(C)(C)C5CC[C@]43C)C1=C(C(C)C)C(=O)C2 (some centres not stated)
- IC50 [1, 11]: 80 µM
- IC50 [2, 7]: 17 µM
- IC50 [3, 8]: 13 µM
- IC50 [4, 9]: 33 µM
- IC50 [5, 10]: 18 µM
- IC50 [6, 7]: 19 µM

SMILES: COC(=O)[C@@]12CC[C@]3(C)C(CCC4[C@@]5(C)CC[C@H](O)C(C)(C)C5CC[C@]43C)C1=C(C(C)C)C(=O)C2=O (some centres not stated)
- IC50 ([1]; sk-mel-2): 138 uM l-1
- IC50 [2, 7]: 35 µM
- IC50 [3, 8]: 54 µM
- IC50 [4, 9]: 72 µM
- IC50 [5, 10]: 44 µM
- IC50 [6, 7]: 46 µM

SMILES: COC(=O)[C@@]12CC[C@]3(C)C(CCC4[C@@]5(C)CC[C@H](OC(C)=O)C(C)(C)C5CC[C@]43C)C1=C(C(C)C)C(=O)C2 (some centres not stated)
- IC50 ([1]; sk-mel-2): 165 uM l-1
- IC50 [2, 7]: 34 µM
- IC50 ([3]; ht-29): 149 uM l-1
- IC50 ([4]; pc-3): 246 uM l-1
- IC50 [5, 10]: 44 µM
- IC50 [6, 7]: 96 µM

SMILES: CCOC(=O)[C@@]12CC[C@]3(C)C(CCC4[C@@]5(C)CC[C@H](O)C(C)(C)C5CC[C@]43C)C1=C(C(C)C)C(=O)C2=O (some centres not stated)
- IC50 ([1]; sk-mel-2): 140 uM l-1
- IC50 ([2]; k562): 239 uM l-1
- IC50 ([3]; ht-29): 176 uM l-1
- IC50 ([4]; pc-3): 165 uM l-1
- IC50 ([5]; ccrf-cem): 210 uM l-1
- IC50 [6, 7]: 85 µM

SMILES: CC(=O)OC[C@@]12CC[C@]3(C)C(CCC4[C@@]5(C)CC[C@H](O)C(C)(C)C5CC[C@]43C)C1=C(C(C)C)C(=O)C2 (some centres not stated)
- IC50 [1, 11]: 85 µM
- IC50 [2, 7]: 39 µM
- IC50 [3, 8]: 93 µM
- IC50 ([4]; pc-3): 163 uM l-1
- IC50 ([5]; ccrf-cem): 250 uM l-1
- IC50 [6, 7]: 59 µM

SMILES: CC(=O)O[C@H]1CC[C@@]2(C)C(CC[C@]3(C)C2CCC2C4=C(C(C)C)C(=O)C[C@]4(C(=O)O)CC[C@]23C)C1(C)C (some centres not stated)
- IC50 ([1]; sk-mel-2): 128 uM l-1
- IC50 ([2]; k562): > 250 uM l-1
- IC50 ([3]; ht-29): 149 uM l-1
- IC50 ([4]; pc-3): 117 uM l-1
- IC50 ([5]; ccrf-cem): > 250 uM l-1
- IC50 ([6]; k562): > 250 uM l-1

SMILES: C=C(C)[C@@H]1CC[C@]2(CO)CC[C@]3(C)[C@H](CC[C@@H]4[C@@]5(C)CC[C@H](O)C(C)(C)[C@@H]5CC[C@]43C)[C@@H]12 [BETULIN]
- IC50 ([1]; sk-mel-2): > 250 uM l-1
- IC50 ([2]; k562): > 250 uM l-1
- IC50 ([3]; ht-29): > 250 uM l-1
- IC50 ([4]; pc-3): > 250 uM l-1
- IC50 ([5]; ccrf-cem): > 250 uM l-1
- IC50 ([6]; k562): > 250 uM l-1

Source: ChEMBL document CHEMBL1141042, “Correlation of cytotoxic activity of betulinines and their hydroxy analogues” (Bioorg Med Chem Lett, 2005)
